The target of one test is T1, Caspase-6 (Homo sapiens, UniProt P55212).
T1 sequence (P55212 whole entry): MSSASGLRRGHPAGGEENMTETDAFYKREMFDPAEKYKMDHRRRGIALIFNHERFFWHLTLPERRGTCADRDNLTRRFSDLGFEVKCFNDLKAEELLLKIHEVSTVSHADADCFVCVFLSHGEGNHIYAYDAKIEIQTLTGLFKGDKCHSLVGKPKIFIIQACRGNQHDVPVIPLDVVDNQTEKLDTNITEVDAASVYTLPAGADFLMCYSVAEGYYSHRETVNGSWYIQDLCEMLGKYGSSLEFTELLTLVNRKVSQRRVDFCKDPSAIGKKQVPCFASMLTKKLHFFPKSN
In words: Inhibition of caspase6. Summed up: (§1)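 Enzymes (caspases 2, 6 and 7; proteasome, trypsin, thrombin, papain, calpain-I) preincubated with inhibitor 30 min in their own buffer at optimal pH. Substrates at 10–100 µM, assayed at 35 °C. pNA release followed at 405 nm for 1–3 min; initial hydrolysis rate taken.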

The target of a further test is T2, Papain (Carica papaya, UniProt P00784).
T2 sequence (P00784 whole entry): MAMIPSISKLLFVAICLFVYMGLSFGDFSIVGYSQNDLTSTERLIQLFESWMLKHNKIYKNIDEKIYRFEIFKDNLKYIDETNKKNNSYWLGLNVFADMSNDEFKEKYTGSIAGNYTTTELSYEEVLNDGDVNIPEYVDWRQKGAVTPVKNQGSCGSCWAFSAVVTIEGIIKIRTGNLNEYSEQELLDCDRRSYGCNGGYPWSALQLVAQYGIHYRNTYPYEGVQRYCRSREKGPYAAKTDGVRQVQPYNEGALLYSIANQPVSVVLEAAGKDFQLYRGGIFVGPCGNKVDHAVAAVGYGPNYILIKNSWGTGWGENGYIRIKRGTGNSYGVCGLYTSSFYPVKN
The test can be described thus: Inhibition of papain. Summed up:
as §1

A further test addresses Calpain 1 (Homo sapiens, UniProt P07384). The test can be described thus: Inhibition of calpain1. In kind it is protein-complex assay. Summed up: as §1
The next test concerns the target Caspase-8 (Homo sapiens, UniProt Q14790). The test can be described thus: Inhibition of caspase8.
A further test deals with Trypsin (Homo sapiens, UniProt P07477+P07478+P35030). The test can be described thus: Inhibition of trypsin. In kind it is protein assay. The procedure, abridged:
as §1

The target of the next test is T3, Caspase-3 (Homo sapiens, UniProt P42574).
T3 sequence (P42574 whole entry): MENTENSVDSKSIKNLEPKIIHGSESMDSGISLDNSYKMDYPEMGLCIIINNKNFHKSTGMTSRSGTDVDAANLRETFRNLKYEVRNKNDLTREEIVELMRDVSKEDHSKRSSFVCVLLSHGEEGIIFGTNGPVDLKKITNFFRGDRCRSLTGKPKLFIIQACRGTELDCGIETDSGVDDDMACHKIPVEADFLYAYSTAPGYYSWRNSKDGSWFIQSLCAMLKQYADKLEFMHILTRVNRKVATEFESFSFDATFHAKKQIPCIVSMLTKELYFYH
In words: Inhibition of caspase3.

The subject of another test is Proteasome. The test can be described thus: Inhibition of proteasome. In kind it is subcellular. Summed up: as §1
A further test has as its target T4, Caspase-2 (Homo sapiens, UniProt P42575).
T4 sequence (P42575 whole entry): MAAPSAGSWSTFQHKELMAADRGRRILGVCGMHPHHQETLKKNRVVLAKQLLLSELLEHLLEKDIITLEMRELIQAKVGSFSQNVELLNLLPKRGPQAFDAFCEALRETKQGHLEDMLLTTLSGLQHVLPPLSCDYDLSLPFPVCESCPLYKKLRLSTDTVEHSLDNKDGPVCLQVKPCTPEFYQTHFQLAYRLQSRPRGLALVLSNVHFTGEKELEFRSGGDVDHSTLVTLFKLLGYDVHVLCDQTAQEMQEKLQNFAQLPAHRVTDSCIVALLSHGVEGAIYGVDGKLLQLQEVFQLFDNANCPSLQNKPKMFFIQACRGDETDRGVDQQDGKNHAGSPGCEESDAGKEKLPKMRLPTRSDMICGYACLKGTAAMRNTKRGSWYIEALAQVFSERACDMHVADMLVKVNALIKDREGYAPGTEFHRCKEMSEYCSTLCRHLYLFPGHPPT
In words: Inhibition of caspase2. Summed up:
as §1

Another test deals with T5, Caspase-7 (Homo sapiens, UniProt P55210).
T5 sequence (P55210 whole entry): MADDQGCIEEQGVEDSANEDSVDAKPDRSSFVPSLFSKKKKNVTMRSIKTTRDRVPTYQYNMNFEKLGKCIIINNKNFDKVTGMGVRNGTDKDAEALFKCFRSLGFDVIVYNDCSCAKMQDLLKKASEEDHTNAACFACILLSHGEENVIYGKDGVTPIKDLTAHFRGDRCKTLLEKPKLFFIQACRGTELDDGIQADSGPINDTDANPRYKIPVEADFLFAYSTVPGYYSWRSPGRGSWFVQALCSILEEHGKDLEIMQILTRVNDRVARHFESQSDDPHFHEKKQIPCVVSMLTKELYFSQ
In words: Inhibition of caspase7. The procedure, abridged:
as §1

In the next test the target is Prothrombin (Homo sapiens, UniProt P00734). The test can be described thus: Inhibition of thrombin. The procedure, abridged: as §1
A further test has as its target T6, Caspase-3 (Homo sapiens) (UniProt P42574).
T6 sequence (whole entry): T3 sequence (P42574 whole entry)
In words: Inhibition of caspase3 activity in camptothecin-induced apoptotic Jurkat T cells at 2 uM. Type of test: functional, cell-based. Summed up: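 Jurkat cells (1 × 10⁵ cells/mL) preincubated 30 min at 37 °C, given inhibitor for 2 h, then 2 µM camptothecin for 4 h. Lysed by freeze–thaw cycles, spun at 12000g. Lysate assayed with 100 µM Ac-DEVD-AMC in HEPES pH 7.0, sucrose, CHAPS and DTT. AMC fluorescence (ex 360/em 460 nm) read 20 min at room temperature, normalised to Bradford protein.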

Another test deals with Rattus norvegicus. In words: Decrease in infarct volume of ischemic damage in transient MCA occlusion model of Sprague-Dawley rat at 1 mg/kg, sc. Also on record: scale not given: the % may be the effect or the level left. In kind it is functional. The procedure, abridged:
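Male Sprague-Dawley rats (200–240 g); transient MCA occlusion for 1.5 h. Drug in DMSO given sc at 0.5 mL/kg, 5 min after occlusion start. Sacrifice at 24 h; 2 mm coronal slices stained with TTC. Infarct volume corrected by indirect method (contralateral minus intact ipsilateral area); n=8 per group, mean ± SE vs saline-treated animals, one-way ANOVA with Dunnett's test.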

IC50 and Activity data for 9 compounds are collected here from ChEMBL document CHEMBL1138183, “Design, synthesis, and biological evaluation of isoquinoline-1,3,4-trione derivatives as potent caspase-3 inhibitors” (J Med Chem, 2006).

Active and inactive are the calls of the source. The rule behind the calls is not given here. Peptide text beside a SMILES is read from it. * marks the point of attachment. Cbz = O=C(OCc1ccccc1)*; CH2F = FC* A value given as a limit tells only on which side of the number the result lay.

Chain of Calpain 1 (P04632 whole entry): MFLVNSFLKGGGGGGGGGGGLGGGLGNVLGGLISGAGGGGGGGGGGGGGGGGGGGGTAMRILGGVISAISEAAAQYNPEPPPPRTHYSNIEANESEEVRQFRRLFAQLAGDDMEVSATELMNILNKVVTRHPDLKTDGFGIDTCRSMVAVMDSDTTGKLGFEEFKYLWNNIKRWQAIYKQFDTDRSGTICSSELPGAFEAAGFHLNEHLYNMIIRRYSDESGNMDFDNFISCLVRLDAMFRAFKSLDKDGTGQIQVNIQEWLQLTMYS
Chain of Calpain 1 (P07384 whole entry): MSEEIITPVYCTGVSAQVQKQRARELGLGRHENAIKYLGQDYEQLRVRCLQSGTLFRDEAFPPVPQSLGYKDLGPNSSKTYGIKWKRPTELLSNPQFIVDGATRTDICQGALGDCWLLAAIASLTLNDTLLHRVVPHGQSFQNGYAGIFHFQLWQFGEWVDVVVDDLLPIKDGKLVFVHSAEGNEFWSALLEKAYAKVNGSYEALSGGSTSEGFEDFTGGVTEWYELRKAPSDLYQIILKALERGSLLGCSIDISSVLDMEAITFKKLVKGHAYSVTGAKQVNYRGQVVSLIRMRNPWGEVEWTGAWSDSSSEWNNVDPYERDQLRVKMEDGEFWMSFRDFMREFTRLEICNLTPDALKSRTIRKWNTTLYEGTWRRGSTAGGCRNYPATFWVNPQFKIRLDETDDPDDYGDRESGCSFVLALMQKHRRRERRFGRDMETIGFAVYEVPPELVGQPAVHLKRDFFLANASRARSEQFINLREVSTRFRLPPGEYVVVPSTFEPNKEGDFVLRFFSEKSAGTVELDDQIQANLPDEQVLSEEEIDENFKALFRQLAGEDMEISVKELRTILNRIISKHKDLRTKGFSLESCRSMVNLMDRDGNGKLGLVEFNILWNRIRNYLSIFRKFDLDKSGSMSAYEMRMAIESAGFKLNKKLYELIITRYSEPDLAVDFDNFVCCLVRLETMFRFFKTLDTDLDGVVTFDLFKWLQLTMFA
Chain of Caspase-8 (Q14790 217-374 limits assumed): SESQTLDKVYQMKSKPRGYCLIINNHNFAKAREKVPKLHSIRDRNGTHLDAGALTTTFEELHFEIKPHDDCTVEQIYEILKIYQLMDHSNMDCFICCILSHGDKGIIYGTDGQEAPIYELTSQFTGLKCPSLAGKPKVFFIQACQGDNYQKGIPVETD
Chain of Caspase-8 (Q14790 385-479 limits assumed): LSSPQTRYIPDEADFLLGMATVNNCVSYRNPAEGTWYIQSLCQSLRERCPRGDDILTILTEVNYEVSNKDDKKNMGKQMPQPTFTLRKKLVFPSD

In the case of `O=C(CCCl)Nc1ccc2c(c1)C(=O)C(=O)NC2=O`, the IC50 against Caspase-6 was 283 nM; against Papain, above 5000 nM; against Calpain 1, above 5000 nM; on Caspase-8, 575 nM; against Trypsin it was above 5000 nM; against Caspase-3, 83 nM. Also, the IC50 with Proteasome was above 5000 nM; on Caspase-2, 530 nM; on Caspase-7, 139 nM; on Prothrombin, above 5000 nM.

For `CC(=O)N[C@@H](CC(=O)O)C(=O)N[C@@H](CCC(=O)O)C(=O)N[C@H](C(=O)N[C@H](C=O)CC(=O)O)C(C)C`, on Caspase-3 (Homo sapiens), the Activity worked out at 3.4 RFU/µg/min.

For the compound `COc1ccccc1NC(=O)CCC(=O)Nc1ccc2c(c1)C(=O)C(=O)NC2=O`, the IC50 on Caspase-6 is 137 nM; on Papain it was above 5000 nM; at Calpain 1 it was above 5000 nM; on Caspase-8 it was 835 nM; against Trypsin, above 5000 nM; on Caspase-3, 113 nM. The IC50 was above 5000 nM in the test on Proteasome, 537 nM against Caspase-2, 218 nM against Caspase-7 and above 5000 nM on Prothrombin. In the test with Rattus norvegicus (route subcutaneous), this compound yielded an Activity of 77%.

Take `CC(=O)OC(C(=O)Nc1cccc2c1C(=O)C(=O)NC2=O)c1ccccc1` (configuration not stated): the half-maximal inhibitory concentration (IC50) against Caspase-6 was 216 nM; against Papain, above 5000 nM; on Calpain 1 it was above 5000 nM; at Caspase-8, 425 nM; against Trypsin, above 5000 nM; at Caspase-3, 40 nM. Also, the 50% inhibitory concentration (IC50) was above 5000 nM in the test on Proteasome, 233 nM at Caspase-2, 63 nM on Caspase-7 and above 5000 nM against Prothrombin.

Take `O=C1NC(=O)c2cc(NC(=O)c3ccc([N+](=O)[O-])cc3)ccc2C1=O`: the IC50 was 2850 nM on Caspase-6; above 5000 nM on Papain; above 5000 nM against Calpain 1; 24700 nM at Caspase-8; above 5000 nM against Trypsin; 1380 nM against Caspase-3. For the same compound, the IC50 with Proteasome is above 5000 nM; against Caspase-2, 5670 nM; on Caspase-7, 2710 nM; against Prothrombin, above 5000 nM.

As to `O=C(CCC(=O)N1CCCCC1)Nc1ccc2c(c1)C(=O)C(=O)NC2=O`, the IC50 against Caspase-6 was 124 nM; on Papain it was above 5000 nM; at Calpain 1 it was above 5000 nM; against Caspase-8, 288 nM; against Trypsin it was above 5000 nM; on Caspase-3, 25 nM. Also, the IC50 in the test on Proteasome was above 5000 nM; against Caspase-2, 231 nM; on Caspase-7, 64 nM; at Prothrombin, above 5000 nM.

As to `O=C1NC(=O)c2ccccc2C1=O`, the IC50 against Caspase-6 is 474 nM; against Papain, above 5000 nM; on Calpain 1, above 5000 nM; against Trypsin, above 5000 nM; in the test on Proteasome, above 5000 nM; on Caspase-2, 1530 nM. In addition, the figures for the IC50 at Caspase-7 and against Prothrombin were 386 nM and above 5000 nM, respectively. Further, the result with Rattus norvegicus was inactive.

Take `O=C(O)CCC(=O)Nc1ccc2c(c1)C(=O)C(=O)NC2=O`: the IC50 on Caspase-6 was 201 nM; against Papain it was above 5000 nM; on Calpain 1, above 5000 nM; against Caspase-8, 1120 nM; against Trypsin it was above 5000 nM; at Caspase-3, 68 nM. The IC50 in the test on Proteasome is above 5000 nM; against Caspase-2, 859 nM; against Caspase-7, 136 nM; against Prothrombin, above 5000 nM.

At Caspase-3 (Homo sapiens), `CC(C)[C@H](NC(=O)OCc1ccccc1)C(=O)N[C@@H](C)C(=O)N[C@@H](CC(=O)O)C(=O)CF` (Cbz-Val-Ala-Asp-CH2F) registered an Activity of 3.6 RFU/µg/min.
